assay: Sweetness potency relative to 5-10% of sucrose; type: functional
Procedure, shortened: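 Human taste panel: five to ten expert male panelists tasted and spat 10 mL of sweetener solution, rating sweetness potency and quality against five sucrose standards (0.04 M/1.4% to 0.35 M/12.0%). Test solution generally equivalent to 5–10% sucrose. Potency = equi-sweet sucrose concentration divided by actual sweetener concentration; mean ± 95% confidence limit. Acute oral rat toxicity tested first.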

SMILES	Potency
CC12CC(O)C(C1)C(C)(C)C2OC(=O)[C@H](NC(=O)[C@@H](N)CC(=O)O)c1ccccc1 (stereo partly specified)	100
CC1(C)SC(C)(C)C1OC(=O)[C@H](NC(=O)[C@@H](N)CC(=O)O)c1ccccc1	300
CC12CCC(C1)C(C)(C)C2OC(=O)[C@H](NC(=O)[C@@H](N)CC(=O)O)c1ccccc1F (stereo partly specified)	720
COC(=O)C(NC(=O)[C@@H](N)CC(=O)O)C(=O)O[C@@H]1C(C)(C)C2CC[C@]1(C)C2 (stereo partly specified)	50000
CC1CCCC(C)C1OC(=O)[C@H](NC(=O)[C@@H](N)CC(=O)O)c1ccccc1 (stereo partly specified)	210
N[C@@H](CC(=O)O)C(=O)N[C@@H](C(=O)OC1CC2CCC1C2)c1ccccc1 (stereo in doubt; 26)	20
CC12CCC(C1)C(C)(C)C2OC(=O)[C@H](NC(=O)[C@@H](N)CC(=O)O)c1ccc(O)cc1 (stereo partly specified)	420
CC12CCC(O1)C(C)(C)C2COC(=O)[C@H](NC(=O)[C@@H](N)CC(=O)O)c1ccccc1 (stereo partly specified)	0
CC1(OC(=O)[C@H](NC(=O)[C@@H](N)CC(=O)O)c2ccccc2)CC2CCC1C2 (stereo partly specified)	40
CC1(C)C2CCC1(C)C(OC(=O)[C@H](NC(=O)[C@@H](N)CC(=O)O)c1ccccc1)C2 (stereo partly specified)	0
N[C@@H](CC(=O)O)C(=O)N[C@@H](C(=O)OC1CC2CCC1C2)c1ccccc1 (stereo in doubt; 28)	180
N[C@@H](CC(=O)O)C(=O)N[C@@H](C(=O)OC1C2CC3COC1C3C2)c1ccccc1 (stereo partly specified)	80
CC1(C)CCC(C)(C)C1OC(=O)[C@H](NC(=O)[C@@H](N)CC(=O)O)c1ccccc1	190
CC1(C)C2CC[C@](C)(C2)[C@@H]1OC(=O)[C@H](NC(=O)[C@@H](N)CC(=O)O)c1ccccc1 (stereo in doubt; 29)	1200
CC1CCC(C)C1OC(=O)[C@H](NC(=O)[C@@H](N)CC(=O)O)c1ccccc1 (stereo partly specified)	380
CC(OC(=O)[C@H](NC(=O)[C@@H](N)CC(=O)O)c1ccccc1)C(C)(C)C (stereo partly specified)	30
